In the library only some 3.8% were active in any assay of this set; here they are far more common.
Hep lipid drop: modulators of hepatic lipid droplet formation. AML12 mouse hepatocytes, oleate lipid droplets, BODIPY imaging. inhibition, % at 6.5 µM. 0.4% of 240,000 active;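 active = lipid droplet intensity inhibited by at least 50%, with more than 500 cells counted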
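Assay system: AML12 mouse liver cells | Compound dosing: One dose, 6.5 µM compound | Read-out basis: Droplet intensity reduction, % inhibition | Measured by: Fluorescence imaging, 20x objective, two fields per well | Schedule: Overnight treatment with compound plus oleate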
MrgX1 ag: activates human MrgX1 receptor signaling; MrgX1-HEK293 cells, Fluo-4 calcium fluorescence, agonist mode; hits give high values; B-score at 10 µM; 0.44% of 310,000 active;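 active = calcium response B-score plate-corrected fluorescence ratio at least 3 library SD, with starting fluorescence B-score inside 5 SD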
Target sequence (Q96LB2 whole entry, looked up): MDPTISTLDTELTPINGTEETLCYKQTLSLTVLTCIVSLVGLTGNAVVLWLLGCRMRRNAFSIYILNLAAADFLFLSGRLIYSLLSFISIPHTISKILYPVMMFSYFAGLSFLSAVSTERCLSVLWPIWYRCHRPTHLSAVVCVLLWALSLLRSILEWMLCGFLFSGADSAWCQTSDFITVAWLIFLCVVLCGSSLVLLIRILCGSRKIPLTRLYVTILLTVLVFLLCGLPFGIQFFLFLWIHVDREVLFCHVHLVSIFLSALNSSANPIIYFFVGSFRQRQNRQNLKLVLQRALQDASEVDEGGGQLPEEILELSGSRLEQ
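Assay system: MrgX1-expressing HEK293 cells / Amount: fifteen thousand cells per well / Doses: test compound in the initial addition of three / Timing: cells plated overnight, dye loaded 0.5 h 37 °C, 0.5 h room temperature / Technique: kinetic calcium dye fluorescence, Fluo-4 NW / Control set: positive and negative controls per plate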
RGS4 inh: human RGS4 inhibition; P49798; HEK293 M3R/RGS4 inducible, Fluo-4 calcium flux; hits give high values; triggered by carbachol at its EC20; B-score at 10 µM; 0.45% of 310,000 active;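 active = B-score, a plate-corrected calcium signal, over three deviations above library mean, with baseline fluorescence within five deviations of library mean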;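 note: RGS4 expression induced by doxycycline in cells with stable M3 receptor; B-score is computed from the integrated fluorescence ratio over baseline after carbachol; higher B-score means a larger calcium signal and so more RGS4 inhibition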
MrgX1 antag: human MrgX1 receptor antagonism, primary screen; Q96LB2; MRGX1-HEK293 calcium flux, Fluo-4, BAM8-22 antagonism; hits give low values; B-score at 10 µM; 1.3% of 310,000 active; AID 588676;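 active = calcium-response B-score plate-corrected more than 3 library SD below zero, starting fluorescence within 5 deviations, no agonist response on first addition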;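 note: peak minus trough fluorescence over baseline after final BAM8-22 challenge near maximal dose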
MrgX1 PAM: allosterically activates human MrgX1 receptor signaling; 0.63% of 310,000 active; Q96LB2; AID 588675; B-score at 10 µM; MrgX1-HEK293, Fluo-4 calcium flux, FDSS; hits give high values;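 active = plate-corrected calcium response at least 3 library SD above typical, normal starting fluorescence, not activating the receptor alone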;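 note: compound read alongside a low EC10 to EC30 dose of BAM8-22 agonist; peak minus trough fluorescence over baseline measured at the second addition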
RGS4 act: RGS4 potentiation or activation | HEK293 M3R/inducible RGS4, carbachol calcium flux Fluo4; hits give low values | 0.92% of 310,000 active | B-score at 10 µM;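 active = B-score of the integrated calcium signal more than 4 SD below the library mean, with starting fluorescence not abnormally high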;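 note: negative B-score means reduced calcium response which marks RGS4 activation or potentiation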
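Also added: carbachol at ECmax as muscarinic agonist stimulus; Assay system: HEK293 cells with stable M3R and inducible RGS4; Timing: overnight RGS4 induction, 30 min dye load 37 °C, 20 min compound RT; Measured by: Fluo4-AM (2 µM) calcium-flux fluorescence, kinetic read.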
Large screens that a line does not name were inactive.

CC1CCCN(c2nc(-c3cccnc3)nc3scc(-c4ccccc4)c23)C1 (configuration not stated)	RGS4 act -7.3
COC(=O)c1cc([N+](=O)[O-])c(-n2ccnc2)c([N+](=O)[O-])c1	none
Cc1nn(-c2ccccc2)c(Cl)c1/C=C1/C(=N)N2N=C(C(C)C)SC2=NC1=O	MrgX1 PAM 9.6 (no result: Hep lipid drop)
C=CCC(C)(NCc1ccccc1)c1ccccc1 (configuration not stated)	none
O=C(C[n+]1cc(Br)cc(Br)c1)c1ccc(-c2ccccc2)cc1	none (no result: Hep lipid drop)
Cn1cccc1/C=N\NC(=O)C1COc2ccccc2O1 (configuration not stated)	none
CN(C)/C=C1\SC(=S)N(c2ccc(Br)cc2)C1=O	MrgX1 antag -4.9
COc1ccc(NC2CCCN(C(=O)C3(C)CCCCC3)C2)cc1OC (configuration not stated)	none
CC(=O)Nc1ccc(-c2csc(Nc3ccc(Cl)cn3)n2)cc1	MrgX1 PAM 7.2
O=C1CCc2cc(S(=O)(=O)NC(Cc3ccccc3)C(=O)N3CCN(c4ccccn4)CC3)ccc2N1 (configuration not stated)	none
S=C(NCCN1CCOCC1)Nc1ccccc1Cl	none
O=C(CN1C(=O)S/C(=C\c2ccccn2)C1=O)Nc1ccccc1	none
C=CCN1C(=O)N/C(=C/c2ccc(N3CCOCC3)o2)C1=O	MrgX1 antag -5.1
O=[N+]([O-])c1ncn(Cc2c(Cl)cccc2Cl)n1	none (no result: MrgX1 ag, MrgX1 antag, MrgX1 PAM)
O=C1CCCN1c1ccc(S(=O)(=O)NCc2ccc(F)cc2)cc1	none
CC(=O)Nc1nc(C)c(-c2csc(Nc3cccc(C(C)=O)c3)n2)s1	RGS4 act -7.5 (no result: Hep lipid drop)
CN(C)[C@@H]1CCC[C@@H]1OC(=O)C(c1ccccc1)c1ccccc1	RGS4 act -7
C=CCC(C)(NCc1ccccc1)c1ccc(C)cc1 (configuration not stated)	MrgX1 PAM 7.6
Cc1cc(C)c(C)c(OCC(=O)O/N=C(\N)c2ccncc2)c1	MrgX1 PAM 9.81
COc1ccc(/C=C(\NC(=O)c2ccc(OC)cc2)C(=O)Nc2ccccc2C(=O)O)cc1	none
CCc1nc(CNC(=O)C2CCC(=O)N(Cc3ccccc3F)C2)no1 (configuration not stated)	none (no result: MrgX1 ag, MrgX1 antag, MrgX1 PAM)
CCOC(=O)C1=C(c2ccccc2)NC(N)=NC1c1ccc(OCc2ccc(C(=O)OC)cc2)cc1 (configuration not stated)	RGS4 act -6.98
CCOc1ccc(N=c2scc(-c3ccccc3)n2CCO)cc1	none
CCOC(=O)C1=C(C)N=c2s/c(=C\c3ccc(OCC(=O)O)cc3)c(=O)n2C1c1ccccc1OC (configuration not stated)	none
CCCCCC(C(=O)O)C(C)CC(=O)NC1CCCCC1 (configuration not stated)	none (no result: Hep lipid drop)
CCCCC1(C)OC(=O)C(=Cc2ccc(N(C)C)cc2)C(=O)O1 (configuration not stated)	MrgX1 ag 29 (no result: Hep lipid drop)
Cc1ccc(NC(=O)/C(C#N)=C/c2ccc(C)s2)c(C)c1	MrgX1 antag -4.7
N#CC1=C(N)SC(N)=C(C#N)C1c1cccc(Oc2ccccc2)c1	MrgX1 antag -6.5
CC(C)c1ccc(NC(=O)c2snc3ccc(Cl)cc23)cc1	none
COc1cccc(OC(=O)c2cc3ccccc3oc2=O)c1	MrgX1 antag -5
COc1ccc(/C=N/NC(=S)Nc2ccccc2[N+](=O)[O-])cc1O	MrgX1 PAM 6.83
COc1cc(/C=N/NC(=O)NC23CC4CC(CC(C4)C2)C3)ccc1OCC(N)=O	RGS4 act -8.1
NC(=S)NC(c1ccccc1)c1ccncc1 (configuration not stated)	none (no result: Hep lipid drop)
COc1ccc(OC)c(NC(=O)C(C)Oc2ccc(Br)cc2)c1 (configuration not stated)	none
O=C(NCc1ccc(Cl)cc1)C1CCCN1C(=O)Nc1ccc(F)cc1 (configuration not stated)	none

Compound activity from PubChem.
